This is a sample that favours compounds with a hit; in the whole collection about 1.4% have one here.
Fh CTSL1 inh – cathepsin L1 inhibition, PFM18AAP counter-screen | 300,000 compounds, 0.49% hits | inhibition, % at 5.96 µM | recombinant F. hepatica cathepsin L1, Z-Leu-Arg-MCA fluorescence;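 active means inhibition above the mean of all tested compounds plus 3 SD, set per screening campaign, cut at about 17% in these data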
HKDC1 inhibitor – blocks human hexokinase HKDC1 activity. Q2TB90. recombinant HKDC1, G6PDH/diaphorase resazurin coupled fluorescence. inhibition, % at 20 µM. 340,000 compounds, 0.16% hits;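 active means inhibition above about 35% when tested at 20 µM, limit read from the data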
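test system = in-house recombinant HK5 (HKDC1) enzyme | amount = HKDC1 at 5 µg/mL | control set = DMSO-enzyme wells negative, buffer-substituted wells positive | compound = one dose of 20 µM, 1% DMSO | schedule = reaction time 90 min, room temperature, protected from light | technique = resorufin fluorescence at 613 nm | reagent = glucose with 1 mM ATP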
Diaph inh CS – counter-screen for diaphorase-based assays: diaphorase inhibitors and chemical oxidizers | 190,000 compounds, 0.69% hits | diaphorase resazurin-to-resorufin fluorescence, NADH, 16 min; bacterial (C. kluyveri) enzyme, not human | inhibition, % at 20 µM;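 active means primary screen inhibition at 20 µM above a set limit, cut at about 50% in these data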
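Test system: diaphorase enzyme from Clostridium kluyveri; amount: diaphorase at 0.14 U/mL in enzyme working solution; detection: fluorescence of resorufin formed from resazurin, Ex 544/Em 590 nm; times: reaction incubation of 16 min at room temperature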
Diaphorase act – counter-screen for diaphorase-based assays: diaphorase activators and chemical reducers | Diaphorase/resazurin coupled assay, resorufin fluorescence, 16 min; active compounds read high; 1 = vehicle wells, 0 = NADH-free wells | activation factor at 20 µM | 190,000 compounds, 0.005% hits | AID 1229;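 active means diaphorase activity raised at least twofold by the compound at 20 µM; inactive means activation factor below 2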
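Assay system: bacterial diaphorase enzyme (C. kluyveri) / Input: enzyme 0.07 U/mL final / Medium: 50 mM HEPES pH 7.4 with 4.542 mM MgCl2, 0.005% Tween 20 / Doses: single compound dose of 20 µM, 1% DMSO final / Incubation: 16 min enzyme reaction, ambient temperature / Signal: fluorescence, excitation 544 nm and emission 590 nm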
ATG4B inhibitor – ATG4B (human) cysteine protease inhibition. Q9Y4P1. ATG4B cleavage of LC3-PLA2, NBD-HPC fluorescence, 1 h. inhibition, % at 8.33 µM. 340,000 compounds, 0.51% hits. AID 504462; in the data active means inhibition above about 40%
Target sequence (Q9Y4P1 whole entry, looked up): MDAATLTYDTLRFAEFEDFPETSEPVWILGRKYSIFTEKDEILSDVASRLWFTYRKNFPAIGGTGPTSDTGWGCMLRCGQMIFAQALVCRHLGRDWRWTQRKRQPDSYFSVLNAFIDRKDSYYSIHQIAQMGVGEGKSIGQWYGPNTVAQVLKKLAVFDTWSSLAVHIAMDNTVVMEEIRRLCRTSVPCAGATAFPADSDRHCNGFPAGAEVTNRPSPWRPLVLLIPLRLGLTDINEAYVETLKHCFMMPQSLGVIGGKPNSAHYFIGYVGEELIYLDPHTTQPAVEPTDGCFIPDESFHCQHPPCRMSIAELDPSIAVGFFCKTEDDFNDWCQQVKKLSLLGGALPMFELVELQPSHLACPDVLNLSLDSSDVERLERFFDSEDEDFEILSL
ATG4B conf – ATG4B (human) inhibition, single-dose confirmed | inhibition, % at 8.33 µM | 320 compounds, 92% hits | AID 504757 | ATG4B protease fluorescent substrate cleavage assay | shares compounds with ATG4B inhibitor; in the data active means inhibition above about 39%
PLA2 counter – inhibits human PLA2, flagging false ATG4B inhibitors | inhibition, % at 8.33 µM | 1,600 compounds, 66% hits | shares compounds with ATG4B inhibitor | purified PLA2, NBD-C6-HPC fluorescence, 45 min | AID 588402; in the data active means inhibition above about 50%
Target sequence (P04054 whole entry, looked up): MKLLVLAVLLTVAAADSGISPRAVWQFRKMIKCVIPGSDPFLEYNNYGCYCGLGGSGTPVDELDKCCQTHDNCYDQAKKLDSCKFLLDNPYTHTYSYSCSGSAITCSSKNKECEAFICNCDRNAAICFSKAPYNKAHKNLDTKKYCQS
Each line names hits and unclear results; the compound was inactive in the other large screens (follow-up assays come after a bar, where shown).

COc1ccc(-n2ncc3c2CC(C)(C)CC3NC(=O)CN2CCOC2=O)cc1 (stereo not given)	none (no result: Fh CTSL1 inh, Diaph inh CS, Diaphorase act)
CCN(c1cccc(C)c1)S(=O)(=O)c1ccc2c(c1)N(C(C)=O)CCS2	none (no result: Diaph inh CS, Diaphorase act)
Cn1c(-c2ccc3c(c2)OCO3)cnc1NCc1cccc(Cl)c1	ATG4B inhibitor 52 | PLA2 counter 58
Fc1ccc(NC(=S)Nc2ccccc2OC(F)F)cc1Cl	ATG4B inhibitor 48 | PLA2 counter 59
Cc1ccc(NC(=O)CSc2nnc(-c3ccoc3C)n2CCCN(C)C)cc1Cl	none (no result: Diaph inh CS, Diaphorase act)
CCNc1nc(N)nc(-c2cc(Cl)ccc2O)n1	none
O=C(Oc1c(-c2ccccc2)c(=O)n2c3c(cccc13)CC2)c1cccc([N+](=O)[O-])c1	none (no result: Diaph inh CS, Diaphorase act)
O=C(c1cc(COc2c(F)cccc2F)on1)N1CCC(c2ccccc2F)C1 (stereo not given)	none
CCCC(C(=O)NC1CCCC1)N(C(=O)c1snc(C(N)=O)c1N)c1ccc(F)cc1 (stereo not given)	none (no result: Fh CTSL1 inh, Diaph inh CS, Diaphorase act)
Cc1ccc(S(=O)(=O)N2[C@@H](c3ccc(C(C)(C)C)cc3)C(C(=O)O)=CC[C@H]2c2cccc(Cl)c2)cc1	ATG4B inhibitor 41 (no result: Fh CTSL1 inh, Diaph inh CS, Diaphorase act) | PLA2 counter 61
CCn1cc(C(=O)NCc2cccc(C(F)(F)F)c2)c(=O)c2ccc(C)nc21	ATG4B inhibitor 53 (no result: Diaph inh CS, Diaphorase act) | PLA2 counter inactive
O=C(NC(=S)NNC(=O)c1cnccn1)c1ccc(Cl)cc1	none (no result: Diaph inh CS, Diaphorase act)
COc1ccc(/C=C/c2onc(C)c2S(=O)(=O)N2CCC(C(=O)N3CCCCCC3)CC2)cc1	ATG4B inhibitor 40 (no result: Diaph inh CS, Diaphorase act) | PLA2 counter 65
O=C(Oc1c(-c2ccccc2)c(=O)n2c3c(cccc13)CC2)c1ccccc1	ATG4B inhibitor 70 (no result: Diaph inh CS, Diaphorase act) | PLA2 counter 65
O=C(Nc1ccc(OC(F)(F)F)cc1)Nc1cccc([N+](=O)[O-])c1	ATG4B inhibitor 49 | PLA2 counter 58
C=CCc1cccc2cc(C(=O)Nc3ccc(F)cc3)c(=O)oc12	none
CC(C)c1ccc(NC2CCCN(C(=O)c3ccnn3C)C2)cc1 (stereo not given)	none (no result: Diaph inh CS, Diaphorase act)
O=C1Nc2ccc(C(F)(F)F)cc2N2CCCC12 (stereo not given)	none (no result: HKDC1 inhibitor, Diaph inh CS, Diaphorase act, ATG4B inhibitor)
COc1ccc(C(C(=O)NCC2CCCO2)N(Cc2ccccc2)C(=O)CNC(=O)c2ccco2)cc1OC (stereo not given)	none (no result: Diaph inh CS, Diaphorase act)
CCN(CCCn1c(SCC#N)nc2ccccc2c1=O)c1ccccc1	ATG4B inhibitor 44 | PLA2 counter inactive
O=C(c1cc(COc2c(F)cccc2F)on1)N1CCC(c2ccccc2Cl)C1 (stereo not given)	ATG4B inhibitor 40 | PLA2 counter 55
Cc1ccc(S(=O)(=O)N(CC(=O)Nc2ccc(C(N)=O)cc2)C(=O)N2CCN(C)CC2)cc1	none (no result: Diaph inh CS, Diaphorase act)
COc1ccc(-c2nnc(Nc3ccc(CC(N)=O)cc3)c3ccccc23)cc1	ATG4B inhibitor 93 | PLA2 counter 92
Cc1sc2ncnc(N3CCN(Cc4ccccc4)CC3)c2c1-c1ccccc1	none (no result: Diaph inh CS, Diaphorase act)
COCc1ccc(C(=O)N2CCCC(Nc3ccc(C(C)C)cc3)C2)s1 (stereo not given)	ATG4B inhibitor 72 (no result: Diaph inh CS, Diaphorase act) | PLA2 counter 76
Cc1cc(C)c(C)c(S(=O)(=O)Nc2ccccc2N2CCOCC2)c1C	none (no result: Fh CTSL1 inh, Diaph inh CS, Diaphorase act)
CCCCNc1nc(N)nc(-c2cc(Cl)ccc2O)n1	ATG4B inhibitor 46 | PLA2 counter 50
COCc1ccc(C(=O)N2CCCC(Nc3ccc(C(C)C)cc3)C2)o1 (stereo not given)	ATG4B inhibitor 53 (no result: Diaph inh CS, Diaphorase act) | PLA2 counter 59
O=C(NCCc1cccc(Cl)c1)c1ccc(OC2CCN(Cc3ccccn3)CC2)cc1	none (no result: Fh CTSL1 inh, Diaph inh CS, Diaphorase act)
Cc1nc(SCC(=O)N2c3ccccc3NC(=O)CC2C)c2c(C)c(C)sc2n1 (stereo not given)	none (no result: Fh CTSL1 inh, Diaph inh CS, Diaphorase act)
CCS(=O)(=O)N1Cc2ccccc2CC1C(=O)Nc1nnc(SCc2c(Cl)cccc2Cl)s1 (stereo not given)	ATG4B inhibitor 74 | PLA2 counter 64
CC(=O)c1c(C)[nH]c(C(=O)OCC(=O)Nc2nnc(-c3ccccc3)o2)c1C	none (no result: Fh CTSL1 inh, Diaph inh CS, Diaphorase act)
Oc1ccc(Cc2ccccc2)c2cccnc12	none (no result: Fh CTSL1 inh, Diaph inh CS, Diaphorase act)
CCC(C)[C@H](Nc1nc(-c2ccccc2)nc2c1oc1ccccc12)C(=O)O (stereo not given in full)	ATG4B inhibitor 44 | PLA2 counter 54
O=C(NCCc1cccs1)C(c1ccccc1)c1ccccc1	none (no result: Diaph inh CS, Diaphorase act)
Cc1ccc(Cl)cc1N1CCN(C(=O)CSc2nnc3n2C(C)(C)Cc2ccccc2-3)CC1	ATG4B inhibitor 44 | PLA2 counter 69
NC(=O)Cc1ccc(Nc2nnc(-c3ccccc3)c3ccccc23)cc1	ATG4B inhibitor 82 | PLA2 counter 82
Cc1cc(C(=O)Nc2nncs2)oc1C	none (no result: Diaph inh CS, Diaphorase act)
Cc1sc2nc(C3CC3)nc(SCC(=O)N3c4ccccc4CC3C)c2c1C (stereo not given)	ATG4B inhibitor 68 | PLA2 counter 85
Cc1ccc(NC(=S)Nc2ccc(Cl)c(Cl)c2)c(OC(F)F)c1	ATG4B inhibitor 53 | PLA2 counter 61
COCCCNC(=O)c1ccc2c(=O)n(Cc3ccc4c(c3)OCO4)c(=S)[nH]c2c1	none
O=C(Oc1c(-c2ccccc2)c(=O)n2c3c(cccc13)CC2)c1ccc(F)cc1	ATG4B inhibitor 66 (no result: Diaph inh CS, Diaphorase act) | ATG4B conf 62 | PLA2 counter inactive
CCCn1c(=O)c2sccc2n2c(CCCC(=O)NC3CCN(Cc4ccccc4)CC3)nnc12	none (no result: Diaph inh CS, Diaphorase act)
CCn1cc(C(=O)OCC(=O)c2cc(C)n(-c3cccc(C(F)(F)F)c3)c2C)c(=O)c2ccc(C)nc21	ATG4B inhibitor 75 | PLA2 counter 67
Cc1c(C(=O)N2CCc3ccccc3C2)oc2ccccc12	none (no result: Diaph inh CS, Diaphorase act)
C=CC[C@@H](CC(=O)OC(C)(C)C)C(=O)OC[C@@H]1CCCN1C(=O)[C@@H](CC=C)CC(=O)N(CCO)Cc1ccccc1	none (no result: Fh CTSL1 inh, Diaph inh CS, Diaphorase act)
Cc1noc(/C=C/c2ccco2)c1S(=O)(=O)N1CCC(C(=O)N2CCc3ccccc3C2)CC1	ATG4B inhibitor 73 | PLA2 counter 75
CCC(NS(=O)(=O)c1ccc(C)cc1)C(=O)N1CCOCCOCCOCCOCC1 (stereo not given)	none (no result: Diaph inh CS, Diaphorase act)
CCN=C1S/C(=C\c2ccc(Sc3ccc(Cl)cc3)o2)C(=O)N1CC	none
CCNc1ccc(C(=O)OCC(=O)N(Cc2ccccc2)C(C)(C)C)cc1[N+](=O)[O-]	ATG4B inhibitor 43 | PLA2 counter inactive

Screening results deposited in PubChem by several laboratories.
